Experimental data taken from ChEMBL document CHEMBL3352379, “Potent heterocyclic ligands for human complement c3a receptor” (J Med Chem, 2014).
Activity calls are given as the source filed them. The rule behind the calls is not given here.

What was measured:
[1] = biological target: T1, C3a anaphylatoxin chemotactic receptor (Homo sapiens, UniProt Q16581); experiment: Displacement of [125I]-C3a from C3AR in HMDMs by scintillation counting method
T1 sequence (Q16581 whole entry): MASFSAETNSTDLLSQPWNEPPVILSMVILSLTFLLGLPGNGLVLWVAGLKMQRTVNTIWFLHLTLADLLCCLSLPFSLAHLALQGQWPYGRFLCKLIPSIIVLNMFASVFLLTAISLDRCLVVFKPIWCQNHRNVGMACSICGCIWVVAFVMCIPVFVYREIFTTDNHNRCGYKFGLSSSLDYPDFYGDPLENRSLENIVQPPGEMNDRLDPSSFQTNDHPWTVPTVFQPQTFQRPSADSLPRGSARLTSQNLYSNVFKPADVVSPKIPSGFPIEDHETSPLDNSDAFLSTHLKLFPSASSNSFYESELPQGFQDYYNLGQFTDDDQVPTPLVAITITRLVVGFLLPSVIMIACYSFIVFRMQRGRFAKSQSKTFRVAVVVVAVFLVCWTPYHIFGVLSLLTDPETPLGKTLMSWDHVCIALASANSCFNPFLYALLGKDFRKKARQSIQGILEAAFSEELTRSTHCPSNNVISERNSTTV

[2] = biological target: T1, C3a anaphylatoxin chemotactic receptor; experiment: Agonist activity against C3AR in HMDMs assessed as increase in intracellular calcium release by Fluo-3 AM dye based FLIPR assay relative to 1 uM C3a
[3] = biological target: T2, C3a anaphylatoxin chemotactic receptor (Homo sapiens) (UniProt Q16581)
T2 sequence (whole entry): T1 sequence (Q16581 whole entry)

[4] = biological target: T2, C3a anaphylatoxin chemotactic receptor (Homo sapiens); remark: listed apart in the source
[5] = biological target: T1, C3a anaphylatoxin chemotactic receptor; experiment: Antagonist activity against C3AR in HMDMs assessed as inhibition of C3a-induced intracellular calcium release by Fluo-3 AM dye based FLIPR assay
[6] = biological target: T2, C3a anaphylatoxin chemotactic receptor (Homo sapiens); experiment: Agonist activity against C3AR in HMDMs assessed as increase in intracellular calcium release up to 100 uM by Fluo-3 AM dye based FLIPR assay; type: functional, cell-based
Outline: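 Overnight-plated HMDMs (5 × 10^4/well) loaded with 4 μM Fluo-3 AM for 1 h at 37 °C, washed into HBSS with 2.5 mM probenecid, 20 mM HEPES, pH 7.4; compound range added and Ca2+ fluorescence read ≥60 s (495/520 nm) by FLIPR.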

[7] = biological target: T2, C3a anaphylatoxin chemotactic receptor (Homo sapiens); experiment: Agonist activity against C3AR in HMDMs assessed as increase in TNFalpha mRNA expression at 300 nM incubated for 30 mins by qRT-PCR method
Outline: (§1)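 HMDMs (CSF-differentiated CD14+ blood monocytes, day 7) seeded at 1 × 10^6 mL−1 and adhered overnight, then stimulated 30 min at 0.3 μM. RNA extracted; qRT-PCR normalized to 18S rRNA; fold change relative to untreated control; mean ± SEM of three independent experiments.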

[8] = biological target: T2, C3a anaphylatoxin chemotactic receptor (Homo sapiens); experiment: Agonist activity against C3AR in HMDMs assessed as increase in IL-1beta mRNA expression at 300 nM incubated for 30 mins in presence of 30 mins pre-treatment with 10 uM (2-(2,2-Diphenylethoxy)acetyl)-L-arginine by qRT-PCR method
Outline: (§2)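 HMDMs seeded at 1 × 10^6 mL−1, adhered overnight, pretreated with C3aR antagonist (10 μM, 30 min), then stimulated 30 min at 0.3 μM. RNA extracted; qRT-PCR normalized to 18S rRNA; fold change relative to untreated control; mean ± SEM, three independent experiments.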

[9] = biological target: T3, C5a anaphylatoxin chemotactic receptor 1 (Homo sapiens) (UniProt P21730); experiment: Displacement of [125I]-C5a from C5AR in HMDMs 20 uM by scintillation counting method
T3 sequence (whole entry): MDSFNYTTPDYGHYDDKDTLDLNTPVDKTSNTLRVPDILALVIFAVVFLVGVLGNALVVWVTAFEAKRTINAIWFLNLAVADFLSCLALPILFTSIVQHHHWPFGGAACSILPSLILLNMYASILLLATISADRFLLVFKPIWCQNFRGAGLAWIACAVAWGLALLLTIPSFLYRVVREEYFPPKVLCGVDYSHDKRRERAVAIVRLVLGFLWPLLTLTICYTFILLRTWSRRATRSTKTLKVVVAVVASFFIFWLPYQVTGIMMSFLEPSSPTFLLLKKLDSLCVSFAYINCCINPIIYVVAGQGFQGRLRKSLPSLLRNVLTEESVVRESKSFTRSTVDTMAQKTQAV

[10] = biological target: T2, C3a anaphylatoxin chemotactic receptor (Homo sapiens); experiment: Agonist activity against C3AR in HMDMs assessed as increase in IL-1beta mRNA expression at 300 nM incubated for 30 mins by qRT-PCR method; outline: as §1
[11] = biological target: T2, C3a anaphylatoxin chemotactic receptor (Homo sapiens); experiment: Agonist activity against C3AR in HMDMs assessed as increase in CCL3 mRNA expression at 300 nM incubated for 30 mins in presence of 30 mins pre-treatment with 10 uM (2-(2,2-Diphenylethoxy)acetyl)-L-arginine by qRT-PCR method; outline: as §2
[12] = biological target: T2, C3a anaphylatoxin chemotactic receptor (Homo sapiens); experiment: Agonist activity against C3AR in HMDMs assessed as increase in CCL3 mRNA expression at 300 nM incubated for 30 mins by qRT-PCR method; outline: as §1
[13] = biological target: T2, C3a anaphylatoxin chemotactic receptor (Homo sapiens); experiment: Agonist activity against C3AR in C3a desensitized HMDMs assessed as increase in intracellular calcium release at 10 uM added 5 mins post C3a-induced desensitization by Fluo-3 AM dye based FLIPR; type: functional, cell-based
Outline: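 HMDMs desensitized with 300 nM C3a at t0, then given test agonist at 10 μM; calcium signal monitored on FLIPR after Fluo-3 AM loading (4 μM, 1 h, 37 °C) in HBSS with 2.5 mM probenecid, 20 mM HEPES, pH 7.4; excitation 495, emission 520 nm.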

[14] = biological target: T2, C3a anaphylatoxin chemotactic receptor (Homo sapiens); experiment: Agonist activity against C3AR in HMDMs assessed as increase in TNFalpha mRNA expression at 300 nM incubated for 30 mins in presence of 30 mins pre-treatment with 10 uM (2-(2,2-Diphenylethoxy)acetyl)-L-arginine by qRT-PCR method; outline: as §2

Cc1c(C(=O)N[C@@H](CCCNC(=N)N)C(=O)O)nc(C(c2ccccc2)c2ccccc2)n1C gave an IC50 [1] of 31 nM and an EC50 [2] of 40 nM.

For Cc1nc(C(c2ccccc2)c2ccccc2)n(C)c1C(=O)N[C@@H](CCCNC(=N)N)C(=O)O, the IC50 [1] was 1140 nM, the pIC50 [3] was “inactive” and the pEC50 [4] was “inactive”.

N=C(N)NCCC[C@H](NC(=O)c1noc(C(c2ccccc2)c2ccccc2)n1)C(=O)O showed an IC50 [1] of 54 nM and an IC50 [5] of 1000 nM.

With N=C(N)NCCC[C@H](NC(=O)c1nc(C(c2ccccc2)c2ccccc2)no1)C(=O)O the IC50 [1] was 12 nM and the IC50 [5] was 1000 nM.

In the case of Cc1nc(C(c2ccccc2)c2ccccc2)oc1C(=O)N[C@@H](CCCNC(=N)N)C(=O)O, the IC50 [1] is reported as 100 nM and the IC50 [5] is reported as 3980 nM.

N=C(N)NCCC[C@H](NC(=O)CCCC(c1ccccc1)c1ccccc1)C(=O)O was tested, and the Activity [6] was “inactive” and the IC50 [1] was 96 nM.

For N=C(N)NCCC[C@H](NC(=O)c1oc(C(c2ccccc2)c2ccccc2)nc1-c1ccccc1)C(=O)O, the IC50 [1] was 110 nM and the IC50 [5] was 2000 nM.

For Cc1[nH]c(C(c2ccccc2)c2ccccc2)nc1C(=O)N[C@@H](CCCNC(=N)N)C(=O)O, the Activity [7] was “Active”, the Activity [8] was “inactive” and the inhibition [9] was “inactive”. The IC50 [1] was 10 nM, the Activity [10] was “Active” and the Activity [11] was “inactive”. The Activity [12] was “Active”, the Activity [13] was “inactive” and the EC50 [2] was 25.1 nM. The Activity [14] was “inactive”.

For N=C(N)NCCC[C@H](NC(=O)c1nc(C(c2ccccc2)c2ccccc2)[nH]c1-c1ccccc1)C(=O)O, the IC50 [1] was 87 nM and the EC50 [2] was greater than 31600 nM.

In the case of N=C(N)NCCC[C@H](NC(=O)CNCC(c1ccccc1)c1ccccc1)C(=O)O, the Activity [6] is reported as “inactive” and the IC50 [1] is reported as 150 nM.

N=C(N)NCCC[C@H](NC(=O)c1coc(C(c2ccccc2)c2ccccc2)n1)C(=O)O gave an IC50 [1] of 19 nM.

Work on N=C(N)NCCC[C@H](NC(=O)c1nnc(C(c2ccccc2)c2ccccc2)o1)C(=O)O yielded an IC50 [1] of 967 nM and an IC50 [5] of 19000 nM.

N=C(N)NCCC[C@H](NC(=O)COCC(c1ccccc1)c1ccccc1)C(=O)O was tested, and the Activity [6] was “inactive”, the IC50 [1] was 10 nM and the IC50 [5] was 1260 nM.

With Cc1oc(C(c2ccccc2)c2ccccc2)nc1C(=O)N[C@@H](CCCNC(=N)N)C(=O)O the IC50 [1] was 11 nM and the pEC50 [4] was “Active”.

In the case of N=C(N)NCCC[C@H](NC(=O)CSCC(c1ccccc1)c1ccccc1)C(=O)O, the Activity [6] is reported as “inactive” and the IC50 [1] is reported as 8 nM.
